The text below walks through data of ChEMBL document CHEMBL5370658, “Development of First-in-Class Dual Sirt2/HDAC6 Inhibitors as Molecular Tools for Dual Inhibition of Tubulin Deacetylation” (J Med Chem, 2023).

Molecules are shown by their SMILES. The source made the active and inactive calls. No cut-off for these calls is given here.

The test system of experiment [1] is MCF7. Description: Cytotoxicity against human MCF7 cells assessed as reduction in cell viability incubated for 72 hrs by MTT assay. It is filed as functional, cell-based. The procedure, abridged:
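Cell viability EC50 from at least two independent experiments, each run in triplicate. Results are compared by t-test.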
(In general: Tetrazolium dyes change colour on reduction, which living cells bring about.)

Experiment [2] deals with T1, Protein deacetylase HDAC6 (Homo sapiens) (UniProt Q9UBN7).
T1 sequence (whole entry): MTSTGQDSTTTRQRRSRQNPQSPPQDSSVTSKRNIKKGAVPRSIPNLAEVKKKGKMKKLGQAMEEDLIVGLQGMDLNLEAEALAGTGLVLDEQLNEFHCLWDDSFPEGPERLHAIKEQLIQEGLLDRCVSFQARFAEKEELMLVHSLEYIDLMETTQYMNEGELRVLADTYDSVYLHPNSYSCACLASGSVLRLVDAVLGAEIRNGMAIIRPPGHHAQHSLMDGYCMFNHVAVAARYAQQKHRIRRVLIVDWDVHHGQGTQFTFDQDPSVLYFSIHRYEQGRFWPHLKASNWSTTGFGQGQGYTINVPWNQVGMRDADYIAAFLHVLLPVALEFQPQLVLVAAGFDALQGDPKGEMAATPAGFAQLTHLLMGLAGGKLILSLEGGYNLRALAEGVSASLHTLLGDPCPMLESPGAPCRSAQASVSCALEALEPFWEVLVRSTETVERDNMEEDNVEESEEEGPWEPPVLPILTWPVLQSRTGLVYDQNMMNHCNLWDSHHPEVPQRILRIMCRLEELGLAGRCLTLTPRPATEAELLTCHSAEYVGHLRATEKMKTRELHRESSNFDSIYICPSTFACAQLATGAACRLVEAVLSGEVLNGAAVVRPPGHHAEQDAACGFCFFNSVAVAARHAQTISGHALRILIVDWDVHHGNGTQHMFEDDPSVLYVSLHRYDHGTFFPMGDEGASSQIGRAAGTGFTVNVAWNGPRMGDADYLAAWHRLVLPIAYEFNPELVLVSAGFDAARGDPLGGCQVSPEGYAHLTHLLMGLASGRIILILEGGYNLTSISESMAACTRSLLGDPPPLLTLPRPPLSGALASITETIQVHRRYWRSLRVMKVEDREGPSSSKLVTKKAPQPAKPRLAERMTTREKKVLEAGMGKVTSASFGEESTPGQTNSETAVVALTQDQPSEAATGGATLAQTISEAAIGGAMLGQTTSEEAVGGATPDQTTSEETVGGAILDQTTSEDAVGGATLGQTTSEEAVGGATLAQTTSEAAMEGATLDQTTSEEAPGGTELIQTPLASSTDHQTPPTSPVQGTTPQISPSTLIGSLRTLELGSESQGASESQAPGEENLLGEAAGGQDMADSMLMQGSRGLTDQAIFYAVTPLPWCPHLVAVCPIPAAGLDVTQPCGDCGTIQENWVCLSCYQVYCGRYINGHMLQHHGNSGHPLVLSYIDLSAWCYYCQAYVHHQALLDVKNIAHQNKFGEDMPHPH
Briefly: Binding affinity to HDAC6 in human MCF7 cells assessed as target engagement by measuring rescue of PROTAC induced protein degradation at 20 uM preincubated with compound for 30 mins followed by PROTAC 4-((5-(8-(2-((2-(2,6-dioxopiperidin-3-yl)-1,3-dioxoisoindolin-4 yl)oxy)acetamido)octanamido)-2-meth …. The experiment is classed as cell-based. Conditions: time 6.5 hrs.

The target of experiment [3] is Histone deacetylase 1/2/3 (Homo sapiens) (UniProt Q13547+O15379+Q92769). Briefly: Inhibition of HDAC1/2/3 in human MCF7 cells assessed as increase in histone H3 acetylation at 10 to 20 uM incubated for 24 hrs by Western blot analysis. It is filed as cell-based. Conditions: dose 10-20 µM. (In general: Immunoblotting shows a protein as a band on a membrane.)
For experiment [4], the target named is T2, Histone deacetylase 7 (Homo sapiens) (UniProt Q8WUI4).
T2 sequence (whole entry): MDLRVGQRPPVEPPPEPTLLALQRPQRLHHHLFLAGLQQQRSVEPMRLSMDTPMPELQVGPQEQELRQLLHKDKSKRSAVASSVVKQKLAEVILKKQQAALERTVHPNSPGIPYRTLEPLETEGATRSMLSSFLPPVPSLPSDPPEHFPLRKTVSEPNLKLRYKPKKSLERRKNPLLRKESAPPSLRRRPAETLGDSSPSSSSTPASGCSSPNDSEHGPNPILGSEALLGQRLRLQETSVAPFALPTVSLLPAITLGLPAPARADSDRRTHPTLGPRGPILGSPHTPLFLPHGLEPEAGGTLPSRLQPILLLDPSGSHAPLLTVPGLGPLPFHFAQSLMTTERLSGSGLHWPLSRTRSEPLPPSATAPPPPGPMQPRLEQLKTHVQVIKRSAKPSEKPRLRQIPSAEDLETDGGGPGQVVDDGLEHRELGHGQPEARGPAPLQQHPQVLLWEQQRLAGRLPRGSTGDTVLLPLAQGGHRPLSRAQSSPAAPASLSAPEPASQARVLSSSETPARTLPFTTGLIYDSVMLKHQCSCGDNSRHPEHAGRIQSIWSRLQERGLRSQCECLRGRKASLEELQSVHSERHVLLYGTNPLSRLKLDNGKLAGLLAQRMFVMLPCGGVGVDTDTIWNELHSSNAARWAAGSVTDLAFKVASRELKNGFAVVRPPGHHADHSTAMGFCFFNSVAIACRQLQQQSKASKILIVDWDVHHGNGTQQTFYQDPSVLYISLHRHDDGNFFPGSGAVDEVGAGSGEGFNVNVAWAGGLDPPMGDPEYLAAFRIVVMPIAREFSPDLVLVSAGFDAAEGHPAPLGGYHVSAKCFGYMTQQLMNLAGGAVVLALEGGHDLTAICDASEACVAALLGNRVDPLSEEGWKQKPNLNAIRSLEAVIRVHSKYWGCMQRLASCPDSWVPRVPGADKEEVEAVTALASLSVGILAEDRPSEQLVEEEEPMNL
Description: Inhibition of HDAC7 (unknown origin) using Abz-SRGGK(STFA)FRR-NH2 as substrate at 6 to 20000 nM preincubated for 5 mins followed by substrate addition and measured every 30 secs for 30 mins by continuous fluorescence based assay. Conditions: dose 6-20000 nM, time 35.0 min. The procedure, abridged: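 Continuous fluorescence assay in 20 mM HEPES pH 7.4, 140 mM NaCl, 10 mM KCl, 1 mM TCEP, 0.2 mg/mL BSA, 3% DMSO final. Enzyme (HDAC4 5 nM, HDAC5 10 nM, HDAC7 5 nM, HDAC9 20 nM) preincubated with inhibitor at room temperature. HDAC10 (5 nM) instead in 20 mM HEPES pH 7.4, 0.5 mg/mL BSA. Initial slope used as activity.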

In experiment [5] the target is NAD-dependent protein deacylase sirtuin-6 (Homo sapiens) (UniProt Q8N6T7). Briefly: Inhibition of Sirt6 (unknown origin) using Ac-EALPKK(Myr)Y(NO2)GG-NH2 as substrate at 20 to 500 uM preincubated for 5 mins followed by enzyme addition and measured after 1 hr by RP-HPLC analysis. Particulars: dose 20-500 µM, time 65.0 min. The procedure, abridged: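 Discontinuous HPLC assay, 120 µL in 20 mM Tris pH 7.8, 150 mM NaCl, 5 mM MgCl2, 0.2 mg/mL BSA, 5% DMSO. Inhibitor preincubated at 37 °C with NAD+ (1 mM) and substrate (Sirt5 5 µM; Sirt6 20 µM). Started with enzyme (Sirt5 100 nM; Sirt6 500 nM). Quenched with TFA/ACN. Sirt5 read by A220, Sirt6 by A360 (nitrotyrosine). Performed once in duplicates; IC50 by nonlinear regression.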
NAD-dependent protein deacylase sirtuin-6 (Homo sapiens), sequence (Q8N6T7 whole entry): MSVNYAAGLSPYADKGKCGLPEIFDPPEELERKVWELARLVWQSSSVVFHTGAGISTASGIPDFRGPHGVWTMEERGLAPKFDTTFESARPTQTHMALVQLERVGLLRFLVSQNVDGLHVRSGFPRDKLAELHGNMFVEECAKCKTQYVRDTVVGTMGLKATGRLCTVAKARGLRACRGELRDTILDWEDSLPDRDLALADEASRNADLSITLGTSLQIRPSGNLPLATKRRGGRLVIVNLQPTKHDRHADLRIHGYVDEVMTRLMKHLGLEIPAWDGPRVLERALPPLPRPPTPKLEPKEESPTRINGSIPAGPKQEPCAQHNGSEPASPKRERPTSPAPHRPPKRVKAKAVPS

As for `CCCCN(Cc1ccc(C(=O)NO)cc1)C(=O)CCCCn1cc(COc2cccc(Cc3cnc(NC(=O)CSc4nc(C)cc(C)n4)s3)c2)nn1`, the result in experiment [1] and in experiment [2] was Active. Moreover, the inhibition entry in experiment [3], in experiment [4] and in experiment [5] was “inactive” in each case.
